The record followed here is ChEMBL document CHEMBL4699422, “Synthesis and initial pharmacology of dual-targeting ligands for putative complexes of integrin alphaVbeta3 and PAR2” (RSC Med Chem, 2020).

Active and inactive are the calls of the source. No cut-off for these calls is given here. Where a SMILES comes first, the peptide text is derived from it. [ ]: non-standard residue; d: D form. The star is where a group is joined. X1 = COCc1cn(CCOCCOCCOCCOCCOCCOCCN*)nn1; Orn = NCCC[C@H](N)C(=O)O; 2Furoyl = O=C(c1ccco1)*

Experiment [1] deals with T1, Proteinase-activated receptor 2 (Homo sapiens, UniProt P55085).
T1 sequence (P55085 whole entry): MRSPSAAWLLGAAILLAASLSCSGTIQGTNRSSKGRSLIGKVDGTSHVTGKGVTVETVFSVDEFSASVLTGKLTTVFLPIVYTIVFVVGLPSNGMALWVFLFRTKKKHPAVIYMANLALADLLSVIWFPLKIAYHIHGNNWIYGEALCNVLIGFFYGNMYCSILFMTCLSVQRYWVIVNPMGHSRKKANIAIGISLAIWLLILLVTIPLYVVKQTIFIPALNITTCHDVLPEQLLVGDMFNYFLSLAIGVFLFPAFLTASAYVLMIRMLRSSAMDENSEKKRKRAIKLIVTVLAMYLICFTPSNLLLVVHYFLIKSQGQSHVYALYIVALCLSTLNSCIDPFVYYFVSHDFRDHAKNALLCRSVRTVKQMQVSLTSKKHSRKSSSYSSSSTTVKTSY
In words: Agonist activity at PAR2 in human EA.hy926 cells assessed as stimulation of calcium mobilization by Fluo-4-AM dye-based FLIPR assay. The experiment is classed as functional, cell-based, EA.hy 926. In outline:
(§1)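 EA.hy926 cells, passages 7–9, grown in DMEM (4.5 g/L glucose, 4 mM L-glutamine, 1 mM pyruvate, FBS, pen/strep). Calcium read on plate reader as normalized ΔRFU over basal. %Stimulation relative to 100 μM SLIGKV-NH₂ (100%). Curves fitted by 4-variable non-linear regression.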
(Calcium flux is commonly read through the fluorescence of an indicator in the cells.)

Experiment [2] has as its target T2, Integrin alpha-V/beta-3 (Homo sapiens) (UniProt P05106+P06756). The experiment is described as follows: Antagonist activity at integrin alphavbeta3 receptor in HUVEC cells assessed as inhibition of cell adhesion to human vitronectin at 50 uM preincubated for 30 mins followed by transferring to vitronectin coated plates and measured after 1 hr by DAPI staining based inverted fluorescence microscopic analysis. The settings on record: filed as antagonist, time 90.0 min. An outline of the steps: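 Wells coated overnight at 4 °C with 20 μg/mL human vitronectin in PBS pH 7.4, blocked with 1% BSA 1 h at 37 °C. HUVEC washed, in DMEM, treated ± 50 μM ligand 30 min at 25 °C, seeded, 1 h at 37 °C. Washed 3× PBS, fixed 3.7% formaldehyde 5 min, nuclei DAPI-stained (5 μg/mL), imaged at 10×.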

Experiment [3] addresses Proteinase-activated receptor 2 (Homo sapiens) (UniProt P55085). The experiment is described as follows: (§2) Agonist activity at PAR2 in human EA.hy926 cells assessed as stimulation of calcium mobilization treated with cRGD for 30 mins prior to compound addition by Fluo-4-AM dye-based FLIPR assay. The experiment is classed as functional, cell-based. The settings on record: EA.hy 926, filed as agonist. In outline:
as §1

Experiment [4] shares this target. In words: (§3) Agonist activity at PAR2 in human EA.hy926 cells assessed as stimulation of calcium mobilization preincubated for 2 hrs with LPS followed by compound addition in absence of cRGD by Fluo-4-AM dye-based FLIPR assay. The experiment is classed as functional, cell-based. The settings on record: EA.hy 926, filed as agonist.
Experiment [5] has the same target. In words: (§4) Agonist activity at PAR2 in human EA.hy926 cells assessed as stimulation of calcium mobilization preincubated for 2 hrs with LPS and 30 mins with cRGD followed by compound addition by Fluo-4-AM dye-based FLIPR assay. It is filed as functional, cell-based. The settings on record: EA.hy 926, filed as agonist.
For experiment [6], the target named is T1, Proteinase-activated receptor 2. Described as §2. The experiment is classed as functional, cell-based, EA.hy 926. An outline of the steps:
as §1

The target is the same in experiment [7]. The description is as §3. The experiment is classed as functional, cell-based, EA.hy 926.
In experiment [8] the target is T2, Integrin alpha-V/beta-3 (Homo sapiens). In words: Inhibition of Alexa Fluor 647 labelled fibronectin binding to integrin alphavbeta3 receptor (unknown origin) expressed in HEK293FT cells at 5 uM preincubated for 10 mins followed by fibronectin addition and measured after 30 mins by flow cytometric analysis. It is filed as cell-based. The settings on record: filed as antagonist, time 40.0 min. An outline of the steps:
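HEK293FT co-transfected with αV and β3 constructs (≥24 h), in HBSGB (20 mM HEPES pH 7.4, 150 mM NaCl, 5.5 mM glucose, 1% BSA). Cells ± 5 or 50 μM ligand 10 min at 25 °C in 0.2 mM CaCl₂/2 mM MnCl₂ (activating), then Alexa647-Fn (15 μg/mL) plus Alexa488 anti-β3 AP3, 30 min at 25 °C. Resting control in 1 mM Ca²⁺/1 mM Mg²⁺. Flow cytometry on AP3-positive cells; Fn MFI expressed as % of AP3 MFI.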
Background: A flow cytometer gives signals particle by particle.

Experiment [9] deals with T1, Proteinase-activated receptor 2. The experiment is described as §4. It is filed as functional, cell-based, EA.hy 926.

By EC50 is commonly meant the midpoint of the concentration-response curve. Take `CC[C@H](C)[C@H](NC(=O)[C@H](CC(C)C)NC(=O)c1ccco1)C(=O)NCC(=O)N[C@@H](CCCN=C(N)N)C(=O)N[C@@H](CC(C)C)C(=O)N[C@@H](CCCN)C(N)=O` (2Furoyl-LIGRL[Orn]-NH2): the concentration giving a half-maximal response (EC50) in [1] turned out to be 350 nM.
On the same count and under the same terms, next, `CC[C@H](C)[C@H](NC(=O)[C@H](CC(C)C)NC(=O)c1ccco1)C(=O)NCC(=O)N[C@@H](CCCNC(=N)N)C(=O)N[C@@H](CC(C)C)C(=O)N[C@@H](CCCN)C(=O)NCCOCCOCCOCCOCCOCCOCCn1cc(COC)nn1` (2Furoyl-LIGRL[Orn]-X1): 73 nM; `COCc1cn(CCOCCOCCOCCOCCOCCOCCNC(=O)[C@@H](NC(=O)[C@H](CC2CCCCC2)NC(=O)c2ccno2)C2CCCCC2)nn1`: 890 nM.
Take `COc1ccnc(NCCCOc2ccc(C[C@@H](CC(=O)O)NC(=O)c3ccc(OCc4cn(CCOCCOCCOCCOCCOCCOCCNC(=O)[C@@H](NC(=O)[C@H](CC5CCCCC5)NC(=O)c5ccno5)C5CCCCC5)nn4)cc3)cc2)c1`: the inhibition result in experiment [2] was “Active”. In addition, the result in experiment [3], in experiment [4] and in experiment [5] was Active. In experiment [1], the EC50 was 1200 nM.
Regarding `N=C(N)NCCC[C@@H]1NC[C@H](Cc2cn(CCOCCOCCOCCOCCOCCOCCOCCOCCOCCOCCOCCOCCOCCOCCOCCOCCOCCOCCOCCOCCOCCOCCOCCNC(=O)[C@@H](NC(=O)[C@H](CC3CCCCC3)NC(=O)c3ccno3)C3CCCCC3)nn2)NC(=O)[C@@H](Cc2ccccc2)NC(=O)[C@H](CC(=O)O)NC(=O)CNC1=O`, the inhibition entry in [2] and in [8] was “Active” in each case. Besides, the concentration for a half-maximal effect (EC50) was found to be 1200 nM in experiment [6], 3500 nM in experiment [7], 2500 nM in experiment [1] and 1200 nM in [9].
For `CC[C@H](C)[C@H](NC(=O)[C@H](CC(C)C)NC(=O)c1ccco1)C(=O)NCC(=O)N[C@@H](CCCNC(=N)N)C(=O)N[C@@H](CC(C)C)C(=O)N[C@@H](CCCN)C(=O)NCCOCCOCCOCCOCCOCCOCCOCCOCCn1cc(C[C@H]2CN[C@@H](CCCNC(=N)N)C(=O)NCC(=O)N[C@@H](CC(=O)O)C(=O)N[C@H](Cc3ccccc3)C(=O)N2)nn1`, the EC50 in experiment [1] was 62 nM.
As to `CC[C@H](C)[C@H](NC(=O)[C@H](CC(C)C)NC(=O)c1ccco1)C(=O)NCC(=O)N[C@@H](CCCNC(=N)N)C(=O)N[C@@H](CC(C)C)C(=O)N[C@@H](CCCN)C(=O)NCCOCCOCCOCCOCCOCCOCCOCCOCCOCCOCCOCCOCCOCCOCCOCCOCCOCCOCCOCCOCCOCCOCCOCCn1cc(C[C@H]2CN[C@@H](CCCNC(=N)N)C(=O)NCC(=O)N[C@@H](CC(=O)O)C(=O)N[C@H](Cc3ccccc3)C(=O)N2)nn1`, the inhibition entry in experiment [2] and in [8] was “Active” each time. The EC50 in [1] was determined as 130 nM.
